TAAR1 ag – human TAAR1 agonists, primary screen, Fluo-8 calcium fluorescence, CHO RD-HGA16 cells; Trace amine-associated receptor 1 (Homo sapiens), Q96RJ0; vehicle wells 0%, saturating PEA agonist 100%; activation, % at 3 µM; 360,000 tested, 0.99% active;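 active = activation above the mean activation of all test compounds in the run plus 3 SD, cut at about 38% in these data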
Target sequence (Q96RJ0 whole entry, looked up): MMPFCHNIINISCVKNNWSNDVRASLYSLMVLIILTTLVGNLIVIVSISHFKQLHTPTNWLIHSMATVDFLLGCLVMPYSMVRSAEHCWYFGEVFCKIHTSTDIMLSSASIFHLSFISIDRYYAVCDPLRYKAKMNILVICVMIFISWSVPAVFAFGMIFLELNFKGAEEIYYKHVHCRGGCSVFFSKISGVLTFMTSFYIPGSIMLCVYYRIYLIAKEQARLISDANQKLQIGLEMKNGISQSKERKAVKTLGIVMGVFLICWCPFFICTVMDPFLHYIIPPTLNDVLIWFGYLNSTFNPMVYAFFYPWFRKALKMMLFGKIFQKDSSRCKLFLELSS
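System: CHO-derived RD-HGA16 cells with stable Gα16 and human TAAR1. Times: 17-24 h plating, Fluo-8 75 min 37 °C, 30 min RT. Measured by: calcium-sensitive Fluo-8 signal, excitation 470-495, emission 515-575 nm. Read-out basis: % activation relative to PEA EC100 response. Control set: DMSO and PEA EC100. Repeats: no replicates (n 1).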
V1aR counter – agonists of human V1a receptor, primary screen, counter-screen for OXTR agonist project, fluorescence, CHO-V1R cells; 320,000 tested, 0.25% active; Vasopressin V1a receptor (Homo sapiens), P37288; activation, % at 3 µM; Fluo-8 calcium fluorescence, agonist mode; 0% DMSO, 100% 3 nM vasopressin;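 active = activation above the mean activation of all tested compounds plus 3 SD, per screening run, cut at about 20% in these data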;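 also: signal is peak over basal fluorescence ratio across a 100 second FLIPR read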
OXTR ag – human OXTR agonists, primary screen, fluorescence, CHO-OTR cells, Fluo-8 calcium. Oxytocin receptor (Homo sapiens), P30559. Fluo-8 calcium fluorescence; normalized: DMSO 0%, oxytocin 100%. activation, % at 3 µM. 320,000 tested, 0.32% active;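 active = activation above the mean of all tested compounds plus 3 SD, cutoff set per screening run, cut at about 20% in these data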;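 also: peak over basal fluorescence ratio from a 100 s FLIPR kinetic read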
Target sequence (P30559 whole entry, looked up): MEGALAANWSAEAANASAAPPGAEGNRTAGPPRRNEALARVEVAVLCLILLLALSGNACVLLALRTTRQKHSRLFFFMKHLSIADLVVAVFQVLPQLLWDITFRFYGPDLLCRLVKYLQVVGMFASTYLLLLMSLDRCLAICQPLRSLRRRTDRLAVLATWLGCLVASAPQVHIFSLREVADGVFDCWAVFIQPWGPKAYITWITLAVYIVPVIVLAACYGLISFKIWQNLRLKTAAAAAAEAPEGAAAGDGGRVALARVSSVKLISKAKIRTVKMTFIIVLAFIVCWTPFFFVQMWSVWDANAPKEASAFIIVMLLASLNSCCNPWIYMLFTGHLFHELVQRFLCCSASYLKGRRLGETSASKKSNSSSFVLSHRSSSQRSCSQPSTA
OXTR potentiate – human OXTR potentiators, primary screen, fluorescence, CHO-OTR cells, Fluo-8 calcium | Oxytocin receptor (Homo sapiens), P30559 | 320,000 tested, 0.061% active | Fluo-8 calcium fluorescence, potentiator mode; 0% = oxytocin EC15, 100% = EC100 | activation, % at 3 µM;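 active = activation above that plate's cutoff, the mean activation of tested compounds plus 3 SD, cut at about 6.6% in these data, passing the limit was not always enough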;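 also: 100% uses oxytocin at 75 nM as the full agonist control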
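Dosing: Single dose, 3.0 µM nominal final compound concentration | Material: Human OTR in CHO cells | Technique: Kinetic Fluo-8 calcium fluorescence | Benchmarks: EC15 oxytocin alone as 0%, 75 nM oxytocin as 100% | Probe or stimulus: Oxytocin at about EC15, sub-maximal agonist stimulus | Incubation: Compound 6 min at room temperature before oxytocin, 100 s read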
TAAR1 antag – human TAAR1 antagonists, primary screen, Fluo-8 calcium fluorescence, CHO RD-HGA16 cells; antagonist; AID 624466, 2012; 360,000 tested, 1.5% active; inhibition, % at 3 µM; Trace amine-associated receptor 1 (Homo sapiens), Q96RJ0;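 active = inhibition above a per-plate cutoff, the mean inhibition of test compounds on that plate plus 3 SD, cut at about 49% in these data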;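 also: 0% = DMSO plus EC80 beta-PEA response and 100% = DMSO alone without agonist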
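System: CHO RD-HGA16 cells bearing hTAAR1. Reagent: EC80 β-phenethylamine stimulus. Schedule: seeding 17-24 h prior, 75-min 37 °C, 30-min RT dye loading. Signal: Fluo-8 intracellular calcium dye fluorescence, real-time kinetic reads. Read-out: % inhibition from peak post-agonist over basal fluorescence ratio. Benchmarks: vehicle wells and EC80 agonist wells. Replicates: n of 1.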
nonsel antag count – nonselective antagonists in TAAR1 counter-screen cells, counter-screen for hTAAR1 antagonist project, cell-based, fluorescence, calcium. shares compounds with TAAR1 antag. counterscreen cell line, antagonist mode. inhibition, % at 3 µM. 2,400 tested, 77% active; in the data active = inhibition above about 22%;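 also: CHO-Ga16 host cells stimulated with ATP at an EC80 level; 0% = agonist EC80 plus vehicle and 100% = vehicle without agonist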
TAAR1 antag conf – human TAAR1 antagonists, retest of hits, confirmation, cell-based, fluorescence; TAAR1-expressing cells, fluorescence antagonist read-out; 2,400 tested, 40% active; shares compounds with TAAR1 antag; inhibition, % at 3 µM; in the data active = inhibition above about 49%;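 also: CHO-Ga16 host cells challenged with agonist PEA near its EC80; 0% = agonist at EC80 plus vehicle and 100% = vehicle with no agonist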
Ga16 ag counter – calcium activation in Ga16-expressing cells, counter-screen for TAAR1 antagonist project, cell-based, fluorescence. activation, % at 3 µM. 2,400 tested, 18% active. shares compounds with TAAR1 antag. AID 651953, 2012. agonist counterscreen; in the data active = activation above about 12%;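 also: 0% = vehicle wells and 100% = saturating stimulus response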
TAAR1 ag count – TAAR1 activation by candidate antagonists – cell-based, fluorescence, counter-screen for TAAR1 antagonist project | shares compounds with TAAR1 antag | hTAAR1 cell line, agonist mode | activation, % at 3 µM | 2,400 tested, 2% active | AID 651955, 2012; in the data active = activation above about 37%;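 also: CHO cells stably expressing TAAR1 with calcium dye readout; 0% = DMSO vehicle and 100% = full agonist response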
An asterisk follows results filed as active; x = no result shown. Compounds with a hit are over-represented: about 2.3% of the library has one in this group of screens.

SMILES	TAAR1 ag	V1aR counter	OXTR ag	OXTR potentiate	TAAR1 antag	nonsel antag count	TAAR1 antag conf	Ga16 ag counter	TAAR1 ag count
COc1ccc(-n2c(/C=C/c3ccc(O)c(OC)c3)nc3ccccc3c2=O)cc1	6.6	1.8	1.8	-10.1	59.2*	28.9*	42.6	7.5	3.8
Cc1ccc2nc(-c3ccc(CN4CCC(n5nnc6ccccc65)CC4)cc3)c(-c3ccccc3)nc2c1	0.7	x	x	x	74.8*	27.1*	37.7	2.5	-0.2
CCOC(=O)C(NC(=O)CC)(Nc1ccc(C(O)(C(=O)OCC)C(F)(F)F)cc1C)C(F)(F)F (stereo not given)	0.9	-0.3	-0.1	-13.4	-3.4	x	x	x	x
COc1ccc2c(c1)CC1(CN2C)C(=O)NC(=O)N(CCc2ccccc2)C1=O (stereo not given)	3.7	0.8	-0.5	-9.7	8.5	x	x	x	x
CCC(c1nnnn1-c1ccc(OC)cc1)N1CCC(n2c(=O)[nH]c3ccccc32)CC1 (stereo not given)	13.7	x	x	x	35.7	x	x	x	x
CC1([N+](=O)[O-])COP(=O)(Nc2cccc(Cl)c2)OC1 (stereo not given)	3.8	x	x	x	-9.2	x	x	x	x
CCOC(=O)CC(SP1(=S)OCC2(CCCCC2)CO1)C(=O)OCC (stereo not given)	1.4	x	x	x	57.9*	16.7	28.7	3.8	0.6
COc1ccc(-n2nnnc2C(c2ccccc2OC(F)(F)F)N2CCC(n3c(=O)[nH]c4ccccc43)CC2)cc1 (stereo not given)	0.3	x	x	x	31.2	x	x	x	x
NCCc1ccc(S(N)(=O)=O)cc1	7.8	-0.8	-1.4	-15.8	-9.7	x	x	x	x
COC(=O)C1=C(c2ccc(F)cc2OCc2ccccc2)C[C@@H]2CC[C@H]1N2C(=O)NCCOc1ccccc1	11.1	2.5	0.7	-4.1	69.4*	20.8	41.4	13.1*	13.1
O=c1[nH]c2ccccc2n1C1CCN(C(c2ccnc3ccccc23)c2nnnn2-c2ccc3c(c2)OCCO3)CC1 (stereo not given)	18.4	x	x	x	66.2*	10.8	48.0	12.9*	47.9*
CC(C)NC1(c2ccccc2)CCCCC1	5.0	x	x	x	-14.7	x	x	x	x
COc1ccc(-n2c(/C=C/c3ccc(O)cc3)nc3ccccc3c2=O)cc1	7.8	2.0	2.4	-4.2	65.8*	30.4*	29.3	5.4	2.6
O=S(=O)(c1ccccc1)C1CN1c1c(F)c(F)c(F)c(F)c1F (stereo not given)	-0.3	x	x	x	-14.3	x	x	x	x
CCCCn1nnnc1C(C1CC1)N1CCC(n2c(=O)[nH]c3ccccc32)CC1 (stereo not given)	14.5	x	x	x	73.2*	23.6*	45.0	10.2	19.8
COc1ccc(-n2nnnc2C(CCc2ccccc2)N2CCC(n3c(=O)[nH]c4ccccc43)CC2)cc1 (stereo not given)	6.8	x	x	x	57.3*	8.6	38.6	4.7	4.3
C=C1C(C)C2C(Cc3ccccc3)NC(=O)C23OC(=O)/C=C/C(O)CCCC(C)C/C=C/C3C1O (stereo not given)	17.6	x	x	x	69.8*	20.8	50.1*	13.2*	15.5
O=P(Nc1cccc(F)c1)(Oc1ccccc1F)Oc1ccccc1F	2.9	1.2	-2.9	-2.3	89.7*	28.6*	66.8*	11.3	9.3
CN(C)P(=O)(C(Cl)=C(N1CCCCC1)N1CCCCC1)N(C)C	20.2	-0.8	-1.8	-0.5	3.9	x	x	x	x
Cc1nc2ccccc2c(=O)n1-c1ccc(-c2ccccc2)cc1	11.5	2.5	-1.4	-14.2	50.4*	22.9*	48.0	6.1	9.7
CCCCn1nnnc1C(C1CC1)N1CCC2(CC1)C(=O)NCN2c1ccccc1 (stereo not given)	1.4	x	x	x	-11.7	x	x	x	x
COC(=O)C1=C(c2ccc(F)cc2OCc2ccccc2)C[C@@H]2CC[C@H]1N2C(=O)NCc1cccc(OC)c1	11.2	2.2	1.6	-3.4	74.3*	28.8*	42.1	3.5	1.1
CCOC(=O)c1cncn1[C@@H](C)c1ccccc1	0.9	1.0	0.0	-4.0	-27.4	x	x	x	x
C=CCSc1nc2c(c(-c3ccsc3)c1C#N)CN(C)CC2	4.5	-0.5	-2.0	-7.2	-9.1	x	x	x	x
CCCCCSc1cc(OC)c(CCNC)cc1OC	37.2	7.2	13.0	-15.9	-9.8	x	x	x	x
SMILES	TAAR1 ag	V1aR counter	OXTR ag	OXTR potentiate	TAAR1 antag	nonsel antag count	TAAR1 antag conf	Ga16 ag counter	TAAR1 ag count
COc1ccccc1N1CCN(Cc2cccc(OC)c2O)CC1	7.8	-0.2	-0.4	-9.3	13.1	x	x	x	x
COc1ccc2nc(-c3ccc(CN4CCC(n5nnc6ccccc65)CC4)cc3)c(-c3ccccc3)nc2c1	0.8	x	x	x	50.5*	18.0	29.4	2.9	7.9
O=C1NC(=S)N(c2ccccc2)C(=O)/C1=C/c1ccco1	1.8	4.6	2.7	-22.1	8.2	x	x	x	x
COC(=O)C1=C(c2ccc(F)cc2OCc2ccccc2)C[C@@H]2CC[C@H]1N2C(=O)NCc1ccc(OC)cc1	12.8	1.6	-0.9	-6.0	61.8*	21.2	44.6	4.0	4.2
CCCCn1nnnc1C(CCSC)N1CCC(n2c(=O)[nH]c3ccccc32)CC1 (stereo not given)	16.6	x	x	x	65.2*	29.3*	53.7*	10.0	27.3
COc1cccc(NP(=O)(Oc2ccc(Cl)cc2)Oc2ccc(Cl)cc2)c1	5.9	1.3	-0.6	-9.7	58.8*	14.0	47.5	6.5	11.4
CCOc1ccc(-c2cc(C(=O)N3CCC4(CC3)OCCO4)c3ccccc3n2)cc1	5.0	x	x	x	13.4	x	x	x	x
CCN(CC)Cc1c[nH]c2ccccc12	9.1	1.5	0.9	-4.7	10.2	x	x	x	x

High-throughput results as filed in PubChem BioAssay.
